Test results: PMC4553143 (Circulation research, 2015)

How the values were obtained:
granzyme B activity [1] = format: in vivo, mouse
Method in brief: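 Male CMy-Tg and C57BL/6 WT mice (10–12 weeks) received OT-1 CD8+ T cells i.p. in PBS (2.0, 3.5 or 5.0 × 10^6). Dexamethasone 0.75 mg/kg or PBS i.p. daily, days 1–4. Day 4: probe i.v. (50 μL, 1 μmol/L in PBS) or ProSense 680 (2 nmol/150 μL). After 24 h: FMT-CT under anaesthesia; ex vivo FRI, 680 nm channel.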

CMy-Tg mice [2] = assay: Survival study in CD8+ T cell-mediated myocarditis; format: in vivo, mouse; settings: 0.75 mg/kg i.p. for 4 days; 2.0 × 10^6 OT-1 cells; n = 8
Method in brief: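 Male CMy-Tg and WT C57BL/6 mice (10–12 weeks) received 2.0, 3.5 or 5.0 × 10^6 OT-1 CD8+ T cells i.p. in PBS. Dexamethasone 0.75 mg/kg/day, freshly dissolved in sterile PBS, given i.p. in 100 μL on days 1–4 after cell transfer; controls received PBS. Survival followed for 28 days; Kaplan–Meier analysis, n = 8 per group.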

CMy-Tg mice [3] = assay: Heart and serum markers and histology in CD8+ T cell-mediated myocarditis; format: in vivo, mouse; settings: CMy-Tg mice 5 days post transfer of 3.5 × 10^6 OT-1 CD8+ T cells
Method in brief: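 CMy-Tg (n = 12) and WT (n = 4) mice received 3.5 × 10^6 OT-1 CD8+ T cells. PBS vehicle or dexamethasone (0.75 mg/kg) i.p. on days 1–4. Hearts and serum collected at day 5. Heart granzyme B and cleaved caspase-3 measured by Western blot, normalized to GAPDH. Serum granzyme B, interferon-γ and cardiac troponin-I assayed. P values versus vehicle of each strain.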

[4] = tested on: OT-1 CD8+ T cells / CMy-Tg cardiomyocytes; assay: Granzyme B expression in OT-1 CD8+ T cells and co-cultures in vitro; format: cell-based, mouse
chymotrypsin = assay: Enzymatic assay of nanoprobe activation; format: biochemical; settings: chymotrypsin 0.01 mg/mL, 82-fold excess activity; n = 3
[5] = molecular target: T1, granzyme B in lysates of CD8+ T cells (Mus musculus, UniProt P04187); assay: Probe activation by lysates of CD8+ T cells; format: biochemical
T1 sequence (P04187 21-247): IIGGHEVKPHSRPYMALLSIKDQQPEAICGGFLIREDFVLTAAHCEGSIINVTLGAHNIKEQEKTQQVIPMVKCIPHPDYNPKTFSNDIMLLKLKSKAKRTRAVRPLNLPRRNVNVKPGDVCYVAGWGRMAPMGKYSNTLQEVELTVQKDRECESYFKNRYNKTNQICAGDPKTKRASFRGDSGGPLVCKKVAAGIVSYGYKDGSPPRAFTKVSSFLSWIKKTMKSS

granzyme B activity [6] = assay: Ex vivo FRI in cardiac myosin-induced experimental autoimmune myocarditis; design: species or system mouse; settings: 24 hours post probe injection, 21 days after immunization
Method in brief: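 Balb/cByJ mice were immunized with a murine α-myosin H chain-derived peptide (n = 16); controls received PBS instead (n = 4). Granzyme B-sensitive probe given i.v. on day 20. One day later, excised hearts and sections were imaged by microscopic ex vivo FRI in the 680 nm channel. Exposure: 1 min for tissue, 30 min for heart sections.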

Row | Compound | granzyme B activity, fluorescence intensities in hearts (granzyme B activity [1]; dexamethasone administration in vivo, vehicle 504±263, P=0.002) | survival of CMy-Tg mice (CMy-Tg mice [2]) | serum concentrations of granzyme B, interferon-γ, and cardiac troponin-I (CMy-Tg mice [3]) | protein levels of granzyme B and active caspase-3 in hearts (CMy-Tg mice [3]; Western blot) | granzyme B protein concentrations in OT-1 CD8+ T cells and their culture medium ([4]; 48 hours of anti-CD3 stimulation) | probe signals colocalized with granzyme B activity ([4]; CMy-Tg cardiomyocytes co-cultured with OT-1 CD8+ T cells, confocal microscopy) | probe activation on incubation with chymotrypsin (chymotrypsin) | fluorescent signal from the probe incubated with lysates ([5]; lysates of Balb/c WT CD8+ T cells stimulated with anti-CD-3, 48 hours) | fluorescent signal from the probe incubated with lysates ([5]; lysates of granzyme B-deficient CD8+ T cells) | signal compared with ProSense 680 (granzyme B activity [1]; CD8+ T cell-mediated myocardial injury model) | signals from the probe in heart tissues and sections, EAM Balb/cByJ vs WT mice (granzyme B activity [6])
1 | C[C@@H]1C[C@H]2[C@@H]3CCC4=CC(=O)C=C[C@]4(C)[C@@]3(F)[C@@H](O)C[C@]2(C)[C@@]1(O)C(=O)CO [dexamethasone] | 194±77 fluorescence intensities | survived for 28 days | limited these increases | reduced these concentrations | did not mute this rise | decreased the probe signals | – | – | – | – | –
2 | GIEFDSGGC [granzyme B-sensitive nanoprobe] | – | – | – | – | – | – | activation comparable in intensity to Granzyme B | increased above baseline after 48 hours | did not demonstrate a comparable increase | substantially higher signal | higher signals
